From ChEMBL document CHEMBL3098079, “Discovery of hybrid Hsp90 inhibitors and their anti-neoplastic effects against gefitinib-resistant non-small cell lung cancer (NSCLC)” (2014) come the findings set out here.

Structures are written as SMILES. The source made the active and inactive calls. The calls are words filed in the database; no cut-off is given here.

The subject of experiment [1] is NCI-H1975. Briefly: Antiproliferative activity against gefitinib-resistant human NCI-H1975 cells after 1 to 3 days by MTS assay. The experiment is classed as functional. Summed up: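 H1975 (gefitinib-resistant NSCLC, T790M/L858R EGFR) cells exposed to compound at a range of concentrations; viability read by MTS assay at 1, 2 and 3 days of treatment. Data given as mean ± SD, n = 4.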
Background: Tetrazolium dyes change colour on reduction, which living cells bring about.

Experiment [2] addresses Heat shock protein HSP 90-beta (Homo sapiens) (UniProt P08238). Briefly: Inhibition of HSP90 in gefitinib-resistant human NCI-H1975 cells assessed as degradation of HER2 after 24 hrs by Western blot method. The experiment is classed as cell-based. The method in brief:
(§1)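 Dose-response immunoblotting: H1975 cells incubated 24 h with increasing compound concentrations, then lysates probed by Western blot for Hsp90 clients (EGFR, Her2, Met, Akt), downstream signaling proteins and Hsp70. Geldanamycin (1 μM) positive control; DMSO negative control.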
(A western blot detects proteins with antibodies after separation by electrophoresis.)

For experiment [3] the target is unchanged. The experiment is described as follows: Inhibition of HSP90 in gefitinib-resistant human NCI-H1975 cells assessed as degradation of MET after 24 hrs by Western blot method. The experiment is classed as cell-based. The method in brief: as §1
The target is the same in experiment [4]. The experiment is described as follows: Inhibition of HSP90 in gefitinib-resistant human NCI-H1975 cells assessed as degradation of AKT at 40 uM after 24 hrs by Western blot method. The experiment is classed as cell-based. Summed up: (§2)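 H1975 cells treated 24 h with each compound at 40 μM; Hsp90 client proteins and Hsp70 probed by Western blot. Geldanamycin (1 μM) as positive control, DMSO as negative control.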

For experiment [5] the target is unchanged. Briefly: Inhibition of HSP90 in gefitinib-resistant human NCI-H1975 cells assessed as degradation of AKT after 24 hrs by Western blot method. Format: cell-based. The method in brief: as §1
Experiment [6] shares this target. The experiment is described as follows: Inhibition of HSP90 in gefitinib-resistant human NCI-H1975 cells assessed as degradation of EGFR after 24 hrs by Western blot method. Format: cell-based. Summed up: as §1
Experiment [7] shares this target. The experiment is described as follows: Inhibition of HSP90 in gefitinib-resistant human NCI-H1975 cells assessed as degradation of MET at 40 uM after 24 hrs by Western blot method. The experiment is classed as cell-based. Summed up:
as §2

Experiment [8] shares this target. Briefly: Inhibition of HSP90 in gefitinib-resistant human NCI-H1975 cells assessed as degradation of HER2 at 40 uM after 24 hrs by Western blot method. Format: cell-based. Summed up:
as §2

The test system of experiment [9] is NCI-H1975. Briefly: Downregulation of ERK1/2 in gefitinib-resistant human NCI-H1975 cells at 1 to 100 uM after 24 hrs by Western blot method. The experiment is classed as functional, cell-based. Summed up: as §1
For experiment [10], the target named is Heat shock protein HSP 90-beta (Homo sapiens) (UniProt P08238). Briefly: Inhibition of HSP90 in gefitinib-resistant human NCI-H1975 cells assessed as downregulation of Thr202/Tyr204 phosphorylated ERK1/2 level at 1 to 100 uM after 24 hrs by Western blot method. The experiment is classed as cell-based. The method in brief:
as §1

The target is the same in experiment [11]. The experiment is described as follows: Inhibition of HSP90 in gefitinib-resistant human NCI-H1975 cells assessed as transcriptional upregulation of Hsp70 at 40 uM after 24 hrs by Western blot method. The experiment is classed as cell-based. Summed up:
as §2

Experiment [12] has the same target. The experiment is described as follows: Inhibition of HSP90 in gefitinib-resistant human NCI-H1975 cells assessed as degradation of EGFR at 40 uM after 24 hrs by Western blot method. The experiment is classed as cell-based. The method in brief:
as §2

Experiment [13] shares this target. The experiment is described as follows: Inhibition of HSP90 in gefitinib-resistant human NCI-H1975 cells assessed as downregulation of Ser473 phosphorylated AKT level at 1 to 100 uM after 24 hrs by Western blot method. Format: cell-based. Summed up:
as §1

The target is the same in experiment [14]. Briefly: Inhibition of HSP90 in gefitinib-resistant human NCI-H1975 cells assessed as transcriptional upregulation of Hsp70 after 24 hrs by Western blot method. Format: cell-based. Summed up:
as §1

Experiment [15] has the same target. Briefly: Inhibition of HSP90 in gefitinib-resistant human NCI-H1975 cells assessed as downregulation of Tyr1068 phosphorylated EGFR level at 1 to 100 uM after 24 hrs by Western blot method. Format: cell-based. The method in brief: as §1

Chain of Heat shock protein HSP 90-beta (Homo sapiens) (P08238 whole entry): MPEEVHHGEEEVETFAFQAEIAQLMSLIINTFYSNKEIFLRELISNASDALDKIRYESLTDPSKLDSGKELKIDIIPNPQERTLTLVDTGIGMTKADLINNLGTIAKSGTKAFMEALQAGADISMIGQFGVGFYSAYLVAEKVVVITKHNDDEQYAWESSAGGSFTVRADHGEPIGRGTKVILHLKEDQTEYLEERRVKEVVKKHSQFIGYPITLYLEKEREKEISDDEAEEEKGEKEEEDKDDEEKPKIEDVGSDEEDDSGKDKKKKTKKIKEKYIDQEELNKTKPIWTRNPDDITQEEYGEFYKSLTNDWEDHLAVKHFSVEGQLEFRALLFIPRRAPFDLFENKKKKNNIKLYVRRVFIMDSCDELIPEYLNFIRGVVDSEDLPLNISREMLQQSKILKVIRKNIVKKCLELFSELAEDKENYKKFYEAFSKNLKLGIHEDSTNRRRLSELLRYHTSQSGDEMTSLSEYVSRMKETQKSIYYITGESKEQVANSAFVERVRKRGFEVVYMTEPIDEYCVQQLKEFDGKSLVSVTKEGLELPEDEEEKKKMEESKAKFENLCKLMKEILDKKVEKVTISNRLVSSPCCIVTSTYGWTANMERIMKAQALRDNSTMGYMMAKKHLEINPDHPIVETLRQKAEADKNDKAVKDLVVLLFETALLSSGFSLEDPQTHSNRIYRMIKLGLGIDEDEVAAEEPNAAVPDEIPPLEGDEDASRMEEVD

The term GI50 denotes the concentration giving 50% growth inhibition. A low value points to greater sensitivity of the cells. As to `CCCCn1c(Cc2cc(OC)c(OC)c(OC)c2)nc2c(N)ncnc21`, in experiment [1], growth was halved (GI50) at 50 µM.
In the case of `COc1ccc(/C=C/C(=O)c2cc(Cl)c(O)cc2O)c(OC)c1`, the inhibition result in experiment [1] is “Dose-dependent effect”.
In the case of `COc1cc(/C=C/C(=O)c2cc(Cl)c(O)cc2O)cc(OC)c1OC`, the inhibition result in [2], in experiment [3], in [5], in experiment [6], in [1] and in [14] was “Dose-dependent effect” in each case. In addition, the inhibition result in experiment [4], in [7], in [8], in experiment [10], in [11] and in experiment [12] was “Active” in each case. For the same compound, the inhibition entry in [13] and in experiment [15] was “Active” each time. For the same compound, the result in experiment [9] was inactive. The GI50 in [1] worked out at 48 µM.
For the compound `O=C(/C=C/c1ccc(O)cc1O)c1cc(Cl)c(O)cc1O`, the inhibition result in experiment [1] was “Dose-dependent effect”.
Regarding `CCNC(=O)c1n[nH]c(-c2cc(Cl)c(O)cc2O)c1-c1ccc(OC)cc1`, in [1], the GI50 was found to be 1 µM.
